ChEMBL document CHEMBL4715715, “Synthesis and biological evaluation of arylcinnamide linked combretastatin-A4 hybrids as tubulin polymerization inhibitors and apoptosis inducing agents” (Bioorg Med Chem Lett, 2016)

Tests used:
MCF7 [1] = assay: Antiproliferative activity against human MCF7 cells assessed as cell growth inhibition measured after 48 hrs by SRB assay; format: functional
Method in brief: (§1)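 Sulforhodamine B (SRB) cell-staining assay across a panel of human cancer lines. Growth inhibition is reported as GI50.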

DU-145 = assay: Antiproliferative activity against human DU-145 cells assessed as cell growth inhibition measured after 48 hrs by SRB assay; format: functional; method in brief: as §1
HOP-62 = assay: Antiproliferative activity against human HOP-62 cells assessed as cell growth inhibition measured after 48 hrs by SRB assay; format: functional; method in brief: as §1
HeLa = assay: Antiproliferative activity against human HeLa cells assessed as cell growth inhibition measured after 48 hrs by SRB assay; format: functional; method in brief: as §1
K562 = assay: Antiproliferative activity against human K562 cells assessed as cell growth inhibition measured after 48 hrs by SRB assay; format: functional; method in brief: as §1
SK-OV-3 = assay: Antiproliferative activity against human SK-OV-3 cells assessed as cell growth inhibition measured after 48 hrs by SRB assay; format: functional; method in brief: as §1
COLO 205 = assay: Antiproliferative activity against human COLO 205 cells assessed as cell growth inhibition measured after 48 hrs by SRB assay; format: functional; method in brief: as §1
MIA PaCa-2 = assay: Antiproliferative activity against human MIA Paca-2 cells assessed as cell growth inhibition measured after 48 hrs by SRB assay; format: functional; method in brief: as §1
MCF7 [2] = assay: Cell cycle arrest in human MCF7 cells assessed as accumulation at sub-G1 phase at 50 nM measured after 48 hrs by propidium iodide staining based flow cytometry (reference value: 2.4 %); format: functional
Method in brief: (§2)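 MCF-7 cells were treated at 50 and 100 nM for 48 h. Cell-cycle phase distribution (sub-G1, G0/G1, S, G2/M %) was read by flow cytometry against untreated control.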

MCF7 [3] = assay: Cell cycle arrest in human MCF7 cells assessed as accumulation at G0/G1 phase at 50 nM measured after 48 hrs by propidium iodide staining based flow cytometry (reference value: 85.3 %); format: functional; method in brief: as §2
MCF7 [4] = assay: Cell cycle arrest in human MCF7 cells assessed as accumulation at S phase at 50 nM measured after 48 hrs by propidium iodide staining based flow cytometry (reference value: 3.1 %); format: functional; method in brief: as §2
MCF7 [5] = assay: Cell cycle arrest in human MCF7 cells assessed as accumulation at G2/M phase at 50 nM measured after 48 hrs by propidium iodide staining based flow cytometry (reference value: 8.44 %); format: functional; method in brief: as §2
MCF7 [6] = assay: Cell cycle arrest in human MCF7 cells assessed as accumulation at sub-G1 phase at 100 nM measured after 48 hrs by propidium iodide staining based flow cytometry (reference value: 2.4 %); format: functional
MCF7 [7] = assay: Cell cycle arrest in human MCF7 cells assessed as accumulation at G0/G1 phase at 100 nM measured after 48 hrs by propidium iodide staining based flow cytometry (reference value: 85.3 %); format: functional
MCF7 [8] = assay: Cell cycle arrest in human MCF7 cells assessed as accumulation at S phase at 100 nM measured after 48 hrs by propidium iodide staining based flow cytometry (reference value: 3.1 %); format: functional
MCF7 [9] = assay: Cell cycle arrest in human MCF7 cells assessed as accumulation at G2/M phase at 100 nM measured after 48 hrs by propidium iodide staining based flow cytometry (reference value: 8.44 %); format: functional
Sus scrofa = organism: Sus scrofa; assay: Inhibition of porcine brain tubulin polymerization at 3 uM measured after 1 hr in presence of GTP by fluorescence assay relative to control; format: tissue-based
Method in brief: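 Tubulin polymerization was followed by fluorescence (excitation 360 nm, emission 420 nm) for 1 h at 37 °C. Compounds were at 3 μM final, with and without compound. Values are mean ± SD of two experiments done in triplicate.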

[10] = Inhibition of porcine brain tubulin polymerization measured after 1 hr in presence of GTP by fluorescence assay; format: tissue-based, Sus scrofa
Method in brief: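 Tubulin assembly followed by the rise in fluorescence (ex 360 nm, em 420 nm) over 1 h at 37 °C. Compounds tested at a final 3 μM with a reference control. IC50 defined as the concentration inhibiting 50% of tubulin assembly. Mean ± SD of two experiments in triplicate.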

MCF7 [11] = assay: Induction of apoptosis in human MCF7 cells assessed as early apoptotic cells at 50 nM measured after 48 hrs by annexinV-FITC/propidium iodide staining based flow cytometry (reference value: 4.4 %); format: functional
Method in brief: (§3)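 MCF-7 cells were treated at 50 and 100 nM for 48 h. Annexin V-FITC/PI dual staining was read by flow cytometry. Cells were quadrant-gated as UL, UR, LL and LR, with untreated control alongside.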

MCF7 [12] = assay: Induction of apoptosis in human MCF7 cells assessed as necrotic cells at 50 nM measured after 48 hrs by annexinV-FITC/propidium iodide staining based flow cytometry (reference value: 0.1 %); format: functional; method in brief: as §3
MCF7 [13] = assay: Induction of apoptosis in human MCF7 cells assessed as early apoptotic cells at 100 nM measured after 48 hrs by annexinV-FITC/propidium iodide staining based flow cytometry (reference value: 4.4 %); format: functional
MCF7 [14] = assay: Induction of apoptosis in human MCF7 cells assessed as necrotic cells at 100 nM measured after 48 hrs by annexinV-FITC/propidium iodide staining based flow cytometry (reference value: 0.1 %); format: functional
MCF7 [15] = assay: Induction of apoptosis in human MCF7 cells assessed as activation of caspase 9 at 100 nM measured after 48 hrs by fluorescence assay relative to control; format: functional
Method in brief: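 MCF-7 breast cancer cells treated at 100 nM for 48 h. Caspase-9 activity compared with untreated control. Mean ± SD of two experiments each run in triplicate.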

MCF7 [16] = assay: Induction of apoptosis in human MCF7 cells assessed as live cells at 50 nM measured after 48 hrs by annexinV-FITC/propidium iodide staining based flow cytometry (reference value: 95 %)
MCF7 [17] = assay: Induction of apoptosis in human MCF7 cells assessed as live cells at 100 nM measured after 48 hrs by annexinV-FITC/propidium iodide staining based flow cytometry (reference value: 95 %)
MCF7 [18] = assay: Induction of apoptosis in human MCF7 cells assessed as late apoptotic cell population at 50 nM measured after 48 hrs by Annexin V-FITC/PI staining based flow cytometry (reference value: 1 %)
MCF7 [19] = assay: Induction of apoptosis in human MCF7 cells assessed as late apoptotic cell population at 100 nM measured after 48 hrs by Annexin V-FITC/PI staining based flow cytometry (reference value: 1 %)
MCF7 [20] = assay: Induction of apoptosis in human MCF7 cells assessed as early apoptotic cell population at 50 nM measured after 48 hrs by Annexin V-FITC/PI staining based flow cytometry (reference value: 0.7 %)
MCF7 [21] = assay: Induction of apoptosis in human MCF7 cells assessed as early apoptotic cell population at 100 nM measured after 48 hrs by Annexin V-FITC/PI staining based flow cytometry (reference value: 0.7 %)
MCF7 [22] = assay: Induction of apoptosis in human MCF7 cells assessed as late apoptotic cells at 50 nM measured after 48 hrs by annexinV-FITC/propidium iodide staining based flow cytometry (reference value: 0.6 %)
MCF7 [23] = assay: Induction of apoptosis in human MCF7 cells assessed as late apoptotic cells at 100 nM measured after 48 hrs by annexinV-FITC/propidium iodide staining based flow cytometry (reference value: 0.6 %)

| Structure (SMILES) | GI50 (MCF7 [1]) | GI50 (DU-145) | GI50 (HOP-62) | GI50 (HeLa) | GI50 (K562) | GI50 (SK-OV-3) | GI50 (COLO 205) | GI50 (MIA PaCa-2) | Activity (MCF7 [2]) | Activity (MCF7 [3]) | Activity (MCF7 [4]) | Activity (MCF7 [5]) | Activity (MCF7 [6]) | Activity (MCF7 [7]) | Activity (MCF7 [8]) | Activity (MCF7 [9]) | inhibition (Sus scrofa) | IC50 [10] | Activity (MCF7 [11]) | Activity (MCF7 [12]) | also measured |
| --- | --- | --- | --- | --- | --- | --- | --- | --- | --- | --- | --- | --- | --- | --- | --- | --- | --- | --- | --- | --- | --- |
| COc1ccc(/C=C/C(=O)Nc2c(/C=C\c3cc(OC)c(OC)c(OC)c3)ccc(OC)c2O)cc1OC | 56 nM | 60 nM | 90 nM | 7500 nM | 94 nM | 99 nM | 99 nM | 29900 nM | 2.56% | 78.55% | 2.86% | 15.25% | 3.65% | 28.16% | 0.35% | 64.29% | 69.2% | 1970 nM | 8.4% | 0.9% | Activity (MCF7 [13]): 14.8%; Activity (MCF7 [14]): 0.7%; fold change (FC) (MCF7 [15]): 2; live cells (MCF7 [16]): 89%; live cells (MCF7 [17]): 82.2%; Activity (MCF7 [18]): 12%; Activity (MCF7 [19]): 22.5%; Activity (MCF7 [20]): 0.8%; Activity (MCF7 [21]): 7.2%; late apoptotic cells (MCF7 [22]): 1.8%; late apoptotic cells (MCF7 [23]): 2.3% |
| COc1ccc(/C=C\c2cc(OC)c(OC)c(OC)c2)c(NC(=O)/C=C/c2ccc(F)c(F)c2)c1O | 31 nM | 45 nM | 43600 nM | 29200 nM | 99 nM | 29800 nM | 74900 nM | 74000 nM | 2.99% | 70.02% | 1.46% | 23.58% | 3.07% | 27.47% | 0.52% | 66.13% | 73.7% | 1050 nM | 10.5% | 1.1% | Activity (MCF7 [13]): 31.4%; Activity (MCF7 [14]): 0.7%; fold change (FC) (MCF7 [15]): 2; live cells (MCF7 [16]): 86.4%; live cells (MCF7 [17]): 63.1%; Activity (MCF7 [18]): 22.8%; Activity (MCF7 [19]): 26%; Activity (MCF7 [20]): 6.5%; Activity (MCF7 [21]): 6.2%; late apoptotic cells (MCF7 [22]): 2%; late apoptotic cells (MCF7 [23]): 4.7% |
